Experimental data: ChEMBL document CHEMBL3045078, “Insecticidal effect and chemical composition of the volatile oil from Bergenia ligulata” (2011)
Activity calls are given as the source filed them. The calls are words filed in the database; no cut-off is given here.

What was measured:
[1] = tested on: Drosophila melanogaster; assay: Adulticidal activity against adult Drosophila melanogaster (males/females 1:1 ratio) assessed as mortality measured after 3 hr; assay type: functional
Summary of the method: (§1)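 Topical dose applied to the abdomen of ice-immobilised adults, 5–7 days old, in 0.5 μL acetone. Controls received acetone only. Flies were held at 25 °C, RH >60%, on a 12 h light/dark cycle. Thirty flies per dose, three replicates. Survival was recorded 3 h after treatment. Mortality means inability to move, with recovery checked.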

[2] = tested on: Drosophila melanogaster; assay: Adulticidal activity against adult Drosophila melanogaster (males/females 1:1 ratio) assessed as mortality at 1 ng/adult measured after 3 hr; assay type: functional, organism-based
[3] = tested on: Drosophila melanogaster; assay: Adulticidal activity against adult Drosophila melanogaster (males/females 1:1 ratio) assessed as mortality at 2 ng/adult measured after 3 hr; assay type: functional, organism-based; summary of the method: as §1
[4] = tested on: Drosophila melanogaster; assay: Adulticidal activity against adult Drosophila melanogaster (males/females 1:1 ratio) assessed as mortality at 20 ng/adult measured after 3 hr; assay type: functional, organism-based; summary of the method: as §1
[5] = tested on: Drosophila melanogaster; assay: Adulticidal activity against adult Drosophila melanogaster (males/females 1:1 ratio) assessed as mortality at 0.5 ng/adult measured after 3 hr; assay type: functional, organism-based

| SMILES | LD50 [1] | Activity [2] | Activity [3] | Activity [4] | Activity [5] |
| --- | --- | --- | --- | --- | --- |
| C[C@@H]1CC[C@H]2[C@H](C)CC[C@@H](c3ccoc3)N2C1 [(-)-7-EPI-DEOXYNUPHARIDINE] | 0.9 µg | – | – | – | – |
| C[C@H]1CC=CC(=O)O1 [(+)-(6S)-PARASORBIC ACID] | 1.44 µg | inactive | Active | Active | inactive |
| COc1ccc2c(c1OC)CN1CCc3cc4c(cc3[C@@H]1C2)OCO4 [CANADINE] | 2.5 µg | – | – | – | – |
| C=C(C)[C@H]1Cc2c(ccc3c2O[C@@H]2COc4cc(OC)c(OC)cc4[C@@H]2C3=O)O1 [ROTENONE] | 3.68 µg | – | – | – | – |
